Experimental findings from ChEMBL document CHEMBL1926520, “13,13-Dimethyl-des-C,D analogues of (20S)-1α,25-dihydroxy-2-methylene-19-norvitamin D₃ (2MD): total synthesis, docking to the VDR, and biological evaluation” (Bioorg Med Chem, 2011) are described below.

The subject of assay [1] is Rattus norvegicus. Put plainly: Calcium mobilization in vitamin-D deficient weanling rat bone assessed as increase in serum calcium level at 1.9 ug/kg, ip administered daily for 7 consecutive days measured 24 hrs after last dose relative to vehicle treated control. It counts as functional. In outline:
(§1)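 Vitamin D-deficient rats were kept on a low-calcium diet and in the final week dosed ip once daily for 7 consecutive days in 0.1 ml propylene glycol/ethanol (95:5). Controls received vehicle only. Serum Ca (mg/dL) was measured 24 h after the last dose and reported as the increase over vehicle-treated rats, average ± SEM, with 5–6 rats per group.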
(In general: Calcium flux is commonly read through the fluorescence of an indicator in the cells.)

For assay [2], the system named is HL-60. Briefly: Induction of human HL60 cell differentiation after 4 days by nitro blue tetrazolium reduction assay relative to 1alpha,25(OH)2D3. It counts as functional. In outline:
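HL-60 cells were grown in RPMI-1640 with 10% FBS at 37 °C and 5% CO2, plated at 1.2×10^5 cells/plate, and treated in duplicate 18 h later (ethanol <0.2% final). After 4 days, NBT reduction was scored by counting formazan-positive cells among 200. […] The experiment was repeated 2–3 times.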

Assay [3] deals with Rattus norvegicus. Briefly: Calcium mobilization in vitamin-D deficient weanling rat bone assessed as increase in serum calcium level at 22.8 ug/kg, ip administered daily for 7 consecutive days measured 24 hrs after last dose relative to vehicle treated control. It counts as functional. The procedure, abridged:
as §1

For assay [4], the system named is Rattus norvegicus. Put plainly: Calcium mobilization in vitamin-D deficient weanling rat bone assessed as increase in serum calcium level at 5.7 ug/kg, ip administered daily for 7 consecutive days measured 24 hrs after last dose relative to vehicle treated control. It counts as functional. The procedure, abridged:
as §1

Assay [5] deals with Rattus norvegicus. Briefly: Calcium mobilization in vitamin-D deficient weanling rat bone assessed as increase in serum calcium level at 6.5 ug/kg, ip administered daily for 7 consecutive days measured 24 hrs after last dose relative to vehicle treated control. It counts as functional. The procedure, abridged: as §1
The target in assay [6] is T1, Vitamin D3 receptor (Rattus norvegicus, UniProt P13053).
T1 sequence (P13053 whole entry): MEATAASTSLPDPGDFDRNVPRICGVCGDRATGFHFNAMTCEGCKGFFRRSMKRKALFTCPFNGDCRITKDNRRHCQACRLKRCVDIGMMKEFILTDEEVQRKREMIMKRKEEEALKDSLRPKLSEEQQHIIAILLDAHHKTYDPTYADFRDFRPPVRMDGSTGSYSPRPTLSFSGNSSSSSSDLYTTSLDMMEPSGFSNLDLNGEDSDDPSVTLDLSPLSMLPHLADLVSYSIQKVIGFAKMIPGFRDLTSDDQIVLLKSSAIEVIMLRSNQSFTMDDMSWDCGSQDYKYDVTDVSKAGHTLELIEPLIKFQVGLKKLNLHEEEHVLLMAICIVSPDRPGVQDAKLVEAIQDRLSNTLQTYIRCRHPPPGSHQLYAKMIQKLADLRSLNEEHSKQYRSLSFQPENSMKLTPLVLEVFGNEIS
Put plainly: Agonist activity at rat VDR in ROS 17/2.8 cells transfected with Cyp24a1 reporter plasmid assessed as increase in Cyp24a1 transcription after 16 hrs by luciferase reporter gene assay. It counts as functional, cell-based. The procedure, abridged: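 ROS 17/2.8 osteosarcoma (bone) cells stably carrying a Cyp24a1 promoter–luciferase reporter were given a range of doses. Cells were harvested 16 h after dosing and luciferase was read on a luminometer. Duplicates were run on two–three separate occasions.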

For assay [7], the target named is T1, Vitamin D3 receptor. Put plainly: Displacement of [3H]-1alpha,25(OH)2D3 from recombinant rat VDR by scintillation counting. The procedure, abridged:
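It was incubated overnight on ice with 1 nM final [3H]-1α,25(OH)2D3 plus unlabeled ligand in ethanol (<10% final). Bound ligand was collected on hydroxylapatite, washed and counted by scintillation. […] Duplicates were run on two–three occasions.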

Assay [8] has as its system Rattus norvegicus. Put plainly: Calcium transport in vitamin-D deficient weanling rat intestine assessed as intestinal calcium level at 6.5 ug/kg, ip administered daily for 7 consecutive days measured 24 hrs after last dose. It counts as functional. In outline: (§2)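 Vitamin D-deficient rats were kept on a low-calcium diet and dosed ip daily for 7 consecutive days in the last week, in 0.1 ml propylene glycol/ethanol (95:5), with vehicle-only controls. Measurements were taken 24 h after the final dose. Intestinal calcium transport was expressed as the rise in serosal/mucosal (S/M) ratio over vehicle, average ± SEM, with 5–6 rats per group.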

Assay [9] has as its system Rattus norvegicus. Briefly: Calcium transport in vitamin-D deficient weanling rat intestine assessed as intestinal calcium level at 2.1 ug/kg, ip administered daily for 7 consecutive days measured 24 hrs after last dose. It counts as functional. In outline:
as §2

Assay [10] deals with Rattus norvegicus. Briefly: Calcium mobilization in vitamin-D deficient weanling rat bone assessed as increase in serum calcium level at 2.1 ug/kg, ip administered daily for 7 consecutive days measured 24 hrs after last dose relative to vehicle treated control. It counts as functional. In outline:
as §1

Assay [11] relates to Rattus norvegicus. Put plainly: Calcium mobilization in vitamin-D deficient weanling rat bone assessed as increase in serum calcium level at 19 ug/kg, ip administered daily for 7 consecutive days measured 24 hrs after last dose relative to vehicle treated control. It counts as functional. The procedure, abridged: as §1
Assay [12] concerns Rattus norvegicus. Put plainly: Calcium transport in vitamin-D deficient weanling rat intestine assessed as intestinal calcium level at 97 ug/kg, ip administered daily for 7 consecutive days measured 24 hrs after last dose. It counts as functional. In outline: as §2
The subject of assay [13] is HL-60. Briefly: Induction of human HL60 cell differentiation after 4 days by nitro blue tetrazolium reduction assay. The settings on record: HL-60, 96 h. It counts as functional, cell-based.
The test system of assay [14] is Rattus norvegicus. Put plainly: Calcium mobilization in vitamin-D deficient weanling rat bone assessed as increase in serum calcium level at 97 ug/kg, ip administered daily for 7 consecutive days measured 24 hrs after last dose relative to vehicle treated control. It counts as functional. The procedure, abridged:
as §1

Assay [15] relates to Rattus norvegicus. Briefly: Calcium transport in vitamin-D deficient weanling rat intestine assessed as intestinal calcium level at 19 ug/kg, ip administered daily for 7 consecutive days measured 24 hrs after last dose. It counts as functional. In outline:
as §2

The subject of assay [16] is Rattus norvegicus. Put plainly: Calcium transport in vitamin-D deficient weanling rat intestine assessed as intestinal calcium level at 0.7 ug/kg, ip administered daily for 7 consecutive days measured 24 hrs after last dose. It counts as functional. The procedure, abridged: as §2
The subject of assay [17] is Rattus norvegicus. Put plainly: Calcium transport in vitamin-D deficient weanling rat intestine assessed as intestinal calcium level at 0.2 ug/kg, ip administered daily for 7 consecutive days measured 24 hrs after last dose. It counts as functional. In outline:
as §2

The subject of assay [18] is Rattus norvegicus. Briefly: Calcium mobilization in vitamin-D deficient weanling rat bone assessed as increase in serum calcium level at 0.2 ug/kg, ip administered daily for 7 consecutive days measured 24 hrs after last dose relative to vehicle treated control. It counts as functional. The procedure, abridged:
as §1

Assay [19] has as its system Rattus norvegicus. Briefly: Calcium mobilization in vitamin-D deficient weanling rat bone assessed as increase in serum calcium level at 0.7 ug/kg, ip administered daily for 7 consecutive days measured 24 hrs after last dose relative to vehicle treated control. It counts as functional. In outline:
as §1

Turning to `C=C1[C@H](O)CC(=C/C=C/CCC[C@@H](C)CCCC(C)(C)O)C[C@H]1O`, the Activity with Rattus norvegicus [1] was -0.2 mg/dL; in the assay on Rattus norvegicus [3], 0.2 mg/dL; in the assay on Rattus norvegicus [4] it was 0.1 mg/dL. In the assay with HL-60 [2], the “Ratio EC50” value is recorded as 100.

The EC50 is the concentration giving half of the maximal effect. What is called Ki is a dissociation constant, usually derived from enzyme kinetics or from competition with a known ligand. As to `C=C1[C@H](O)CC(=C/C=C\CC(C)(C)C[C@@H](C)CCCC(C)(C)O)C[C@H]1O`, the Activity in the assay with Rattus norvegicus [5] was 0.2 mg/dL; in the assay on Rattus norvegicus [8] it was 0.1 mg/dL. Moreover, on Vitamin D3 receptor [6], the EC50 was 30 nM. Besides, on Vitamin D3 receptor [7], the inhibitory constant (Ki) is 10 nM.

For `C=C1[C@H](O)CC(=C/C=C/CC(C)(C)C[C@@H](C)CCCC(C)(C)O)C[C@H]1O`, the Activity was 0 mg/dL with Rattus norvegicus [9]; 0.2 mg/dL in the assay on Rattus norvegicus [10]; 0.4 mg/dL in the assay with Rattus norvegicus [11]; 2.6 mg/dL with Rattus norvegicus [12]; 0.6 mg/dL with Rattus norvegicus [5]; 0.3 mg/dL in the assay with Rattus norvegicus [14]. Besides, the Activity worked out at 0.4 mg/dL in the assay with Rattus norvegicus [8] and 1 mg/dL with Rattus norvegicus [15]. Moreover, the 50% effective concentration (EC50) worked out at 6 nM with HL-60 [13] and 2 nM at Vitamin D3 receptor [6]. For the same molecule, the inhibition constant (Ki) at Vitamin D3 receptor [7] was determined as 2 nM. In the assay with HL-60 [2], the “Ratio EC50” value was 2.

As to `C=C1/C(=C\C=C2/CCC[C@]3(C)[C@@H]([C@H](C)CCCC(C)(C)O)CC[C@@H]23)C[C@@H](O)C[C@@H]1O` [CALCITRIOL], the Activity in the assay with Rattus norvegicus [9] was found to be 4.2 mg/dL; in the assay with Rattus norvegicus [10], 1.9 mg/dL; in the assay on Rattus norvegicus [16] it was 2.8 mg/dL; in the assay with Rattus norvegicus [11], 3.9 mg/dL; in the assay with Rattus norvegicus [17] it was 4.2 mg/dL; with Rattus norvegicus [18], 0.5 mg/dL. Besides, the values for the Activity with Rattus norvegicus [19] and in the assay with Rattus norvegicus [15] were 1.3 mg/dL and 5.9 mg/dL, respectively.
